# Measured values reported in ChEMBL document CHEMBL1125286, “Zatosetron, a potent, selective, and long-acting 5HT3 receptor antagonist: synthesis and structure-activity relationships” (J Med Chem, 1992).
# Tests used:
# [1] = biological target: T1, Serotonin 3 (5-HT3) receptor (Rattus norvegicus) (UniProt P35563+Q9JJ16); experiment: Compound was tested for the inhibition of 5-HT-induced bradycardia after peroral administration of 0.1 mg/kg at 1 hour in urethane-anesthetized rats; assay type: functional, organism-based; set-up: dose 0.1 mg/kg; conditions: at 0.1 mg/kg
# Procedure, shortened: (§1)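 Duration study: antagonist or vehicle gavaged to conscious fasted rats (5 mL/kg). Rats were urethane-anesthetized and surgically prepared, then challenged with 5HT 0.03 mg/kg iv at the stated time after dosing. Vehicle-treated rats served as controls. Peak inhibition of bradycardia recorded in groups of 3–11, means ± SEM.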
# [2] = biological target: T1, Serotonin 3 (5-HT3) receptor (Rattus norvegicus); experiment: Compound was tested for the inhibition of 5-HT-induced bradycardia after peroral administration of 0.1 mg/kg at 3 hours in urethane-anesthetized rats; assay type: functional, organism-based; set-up: dose 0.1 mg/kg; conditions: at 0.1 mg/kg; procedure, shortened: as §1
# [3] = biological target: T1, Serotonin 3 (5-HT3) receptor (Rattus norvegicus); experiment: Compound was tested for the inhibition of 5-HT-induced bradycardia after peroral administration of 0.1 mg/kg at 0.5 hours in urethane-anesthetized rats; assay type: functional, organism-based; set-up: dose 0.1 mg/kg; conditions: at 0.1 mg/kg; procedure, shortened: as §1
# [4] = biological target: T1, Serotonin 3 (5-HT3) receptor (Rattus norvegicus); experiment: Compound was tested for the inhibition of 5-HT-induced bradycardia after intravenous administration of 0.3 ug/kg dose in urethane-anesthetized rats; assay type: functional, organism-based
# Procedure, shortened: (§2)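 Urethane-anesthetized rats; antagonist or saline given iv via femoral vein after heart rate settled (≤5 min) from an initial 5HT challenge (30 µg/kg iv). 5HT was given again 15 min later. Peak bradycardia measured, each rat its own control; % inhibition = difference between first and second responses. Groups of 3–16 rats, means ± SEM.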
# [5] = biological target: T1, Serotonin 3 (5-HT3) receptor (Rattus norvegicus); experiment: Compound was tested for the inhibition of 5-HT-induced bradycardia after peroral administration of 0.1 mg/kg at 16 hours in urethane-anesthetized rats; assay type: functional, organism-based; set-up: dose 0.1 mg/kg; conditions: at 0.1 mg/kg; procedure, shortened: as §1
# [6] = biological target: T1, Serotonin 3 (5-HT3) receptor (Rattus norvegicus); experiment: Compound was tested for the inhibition of 5-HT-induced bradycardia after intravenous administration of 1 ug/kg dose in urethane-anesthetized rats; assay type: functional, organism-based; procedure, shortened: as §2
# [7] = biological target: T1, Serotonin 3 (5-HT3) receptor (Rattus norvegicus); experiment: 5-hydroxytryptamine 3 receptor antagonistic activity was measured by the inhibition of 5H+ T-induced bradycardia after iv administration of 3 ug/kg dose in urethane-anesthetized rats; assay type: functional, organism-based; procedure, shortened: as §2
# [8] = biological target: T1, Serotonin 3 (5-HT3) receptor (Rattus norvegicus); experiment: 5-hydroxytryptamine 3 receptor antagonistic activity measured by inhibition of 5-HT-induced bradycardia (iv administration 10 ug/kg dose in urethane-anesthetized rats); assay type: functional, organism-based
# Procedure, shortened: (§3)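 Urethane-anesthetized rats. First 5HT challenge 30 μg/kg iv gives a transient bradycardia. Once heart rate is back at steady state (≤5 min), test compound or saline goes in via the femoral vein. 5HT 30 μg/kg iv is repeated 15 min later. % inhibition is the difference between first and second bradycardia at peak, each animal its own control. Means ± SEM, groups of 3–16 rats.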
# [9] = tested on: Serotonin 3 receptor (Cavia porcellus); experiment: In vitro binding affinity was measured for 5-hydroxytryptamine 3 receptor in the guinea pig ileum.
# [10] = biological target: T1, Serotonin 3 (5-HT3) receptor (Rattus norvegicus); experiment: Compound was tested for the inhibition of 5-HT-induced bradycardia after peroral administration of 0.1 mg/kg at 6 hours in urethane-anesthetized rats; assay type: functional, organism-based; set-up: dose 0.1 mg/kg; conditions: at 0.1 mg/kg; procedure, shortened: as §1
# [11] = biological target: T1, Serotonin 3 (5-HT3) receptor (Rattus norvegicus); experiment: Compound was tested for the inhibition of 5-HT-induced bradycardia after peroral administration of 1000 ug/kg dose in urethane-anesthetized rats; assay type: functional, organism-based
# Procedure, shortened: (§4)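 Fasted rats gavaged (5 mL/kg) with antagonist or vehicle (distilled water). Urethane anesthesia and surgical preparation followed, 15–20 min before 5HT challenge. 5HT 30 µg/kg iv given 1 h after dosing, with vehicle-treated rats as controls. Peak % inhibition of bradycardia in groups of 3–11, means ± SEM.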
# [12] = biological target: T1, Serotonin 3 (5-HT3) receptor (Rattus norvegicus); experiment: Compound was tested for the inhibition of 5-HT-induced bradycardia after peroral administration of 30 ug/kg dose in urethane-anesthetized rats; assay type: functional, organism-based; procedure, shortened: as §4
# [13] = biological target: T1, Serotonin 3 (5-HT3) receptor (Rattus norvegicus); experiment: Compound was tested for the inhibition of 5-HT-induced bradycardia after peroral administration of 300 ug/kg dose in urethane-anesthetized rats; assay type: functional, organism-based
# Procedure, shortened: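 Fasted rats dosed by gavage (5 mL/kg) with compound or distilled-water vehicle. Urethane anesthesia and surgical preparation 15–20 min before challenge. 5HT 0.03 mg/kg iv given 1 h after dosing. Peak bradycardia is compared with vehicle-treated controls. Means ± SEM, groups of 3–11 rats.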
# [14] = biological target: T1, Serotonin 3 (5-HT3) receptor (Rattus norvegicus); experiment: Compound was tested for the inhibition of 5-HT-induced bradycardia after peroral administration of 100 ug/kg dose in urethane-anesthetized rats; assay type: functional, organism-based; procedure, shortened: as §4
# [15] = biological target: T1, Serotonin 3 (5-HT3) receptor (Rattus norvegicus); experiment: Compound was tested for the inhibition of 5-HT-induced bradycardia after peroral administration in urethane-anesthetized rats
# [16] = biological target: T1, Serotonin 3 (5-HT3) receptor (Rattus norvegicus); experiment: Inhibition of 5-HT-induced bradycardia by 5-hydroxytryptamine 3+; assay type: functional
# [17] = biological target: T1, Serotonin 3 (5-HT3) receptor (Rattus norvegicus); experiment: 5-hydroxytryptamine 3 receptor antagonistic activity was measured by the inhibition of 5-HT-induced bradycardia after iv administration of 1000 ug/kg dose in urethane-anesthetized rats; assay type: functional, organism-based; procedure, shortened: as §3
# [18] = biological target: T1, Serotonin 3 (5-HT3) receptor (Rattus norvegicus); experiment: 5-hydroxytryptamine 3 receptor antagonistic activity as inhibition of 5-HT-induced bradycardia after iv administration of 100 ug/kg dose in urethane-anesthetized rats; assay type: functional, organism-based; procedure, shortened: as §3
# [19] = biological target: T1, Serotonin 3 (5-HT3) receptor (Rattus norvegicus); experiment: 5-hydroxytryptamine 3 receptor antagonistic activity was measured by the inhibition of 5H+ T-induced bradycardia after iv administration of 1000 ug/kgetized rats; assay type: functional, organism-based; procedure, shortened: as §3
# [20] = biological target: T1, Serotonin 3 (5-HT3) receptor (Rattus norvegicus); experiment: 5-hydroxytryptamine 3 receptor antagonistic activity was measured by the inhibition of 5H+ T-induced bradycardia after iv administration of 1000 ug/kg dose in urethane-anesthetized rats; assay type: functional, organism-based; procedure, shortened: as §3
structure (smiles),measurement,setting,value
CC1Cc2cc(Cl)cc(C(=O)NC3CC4CCC(C3)N4C)c2O1 (stereo not drawn),inhibition,[1],74.6%
same,inhibition,[2],75.2%
same,inhibition,[3],87%
same,inhibition,[4],11%
same,inhibition,[5],0%
same,inhibition,[6],58.1%
same,inhibition,[7],79.8%
same,inhibition,[8],80%
same,-Log KB,[9],8.27
same,inhibition,[10],71.4%
same,inhibition,[11],94.6%
same,inhibition,[12],21.9%
same,inhibition,[13],89.7%
same,inhibition,[14],74.6%
same,ED50,[15],0.063 mg/kg
same,ED50,[16],0.001 mg/kg
CN1C2CCC1CC(NC(=O)c1cc(F)cc3c1OC(C)(C)C3)C2 (stereo not drawn),inhibition,[8],71.7%
CN1C2CCC1CC(NC(=O)c1cc(Br)cc3c1OC(C)(C)C3)C2 (stereo not drawn),inhibition,[7],15.9%
same,inhibition,[8],68.7%
COc1cc2c(c(C(=O)NC3CC4CCC(C3)N4C)c1)OC(C)(C)C2 (stereo not drawn),inhibition,[8],2.9%
CN1C2CCC1CC(OC(=O)c1ccc(OC(F)(F)F)cc1)C2 (stereo not drawn),inhibition,[17],4.7%
CN1C2CCC1CC(OC(=O)c1cccc3oc4ccccc4c13)C2 (stereo not drawn),inhibition,[8],0%
same,inhibition,[18],12.4%
same,inhibition,[19],66.3%
CN1C2CCC1CC(OC(=O)c1cccc3c1OCC3)C2 (stereo not drawn),inhibition,[8],27%
same,inhibition,[18],51.2%
COc1cc2c(c(C(=O)NC3CC4CCC(C3)N4C)c1)OC(C)C2 (stereo not drawn),inhibition,[8],28.9%
CN1C2CCC1CC(OC(=O)c1ccc3c(c1)oc1ccccc13)C2 (stereo not drawn),inhibition,[20],1.5%
